Experimental data gathered from unrelated publications.
Observed: metabolic stability
Species: rat
Matrix: liver microsomes

| Structure (SMILES) | tested at | pH | half-life |
| --- | --- | --- | --- |
| COc1cnccc1Cn1nc(-c2ccc(CO)o2)c2ccccc21 | 1 µM | pH 7.4 | 7 min |
| N#Cc1ccc(C[C@H](Nc2c(Nc3ccc(Br)cc3)c(=O)c2=O)C(=O)N2CCc3ccccc32)cc1 | 10 µM | pH 7.4 | 38 min |
| COc1ccc(Cn2cc(CO[C@@H]3O[C@H]4[C@H](OC[C@H]4O)[C@H]3O)nn2)cc1 | – | – | 120 min |
| Cc1[nH]c(C)c(S(=O)(=O)Nc2ccc(C(F)(F)F)c(Cl)c2Cl)c1C(=O)N1CCC(F)(F)C1 | – | – | 32 min |
| N#Cc1ccc(C[C@H](Nc2c(Nc3ccc(F)cc3)c(=O)c2=O)C(=O)N2CCc3ccccc32)cc1 | 10 µM | pH 7.4 | 20 min |
| O=C1CCC(N2Cc3cc(C4CCN(Cc5ccccc5)CC4)ccc3C2=O)C(=O)N1 (stereo not shown) | 1 µM | – | > 60 min |
| C=CCn1c(=O)c2cnc(Nc3ccc(N4CCN(C)CC4)cc3)nc2n1-c1ccc2c(n1)[C@@](O)(CC)CC2 | – | – | 79 min |
| OCc1ccc(-c2nn(Cc3ccccn3)c3cccnc23)o1 | 1 µM | pH 7.4 | > 30 min |
| O=C1c2ccccc2C(=O)N1CCCN1CCN(C(c2ccc(F)cc2)c2ccc(F)cc2)CC1 | 100 ng/mL | – | 3.9 min |
| N#Cc1ccc(C[C@H](Nc2nnc(-c3cccc(F)c3)s2)C(=O)N2CCc3ccccc32)cc1 | 10 µM | pH 7.4 | 47 min |
| NCc1ccc(-c2nn(Cc3ccccc3)c3ccccc23)o1 | – | – | 85 min |
| N#Cc1ccc(C[C@H](Nc2ncc(-c3ccc(F)cc3)o2)C(=O)N2CCc3ccccc32)cc1 | 10 µM | pH 7.4 | 43 min |
| COc1ncccc1Cn1nc(-c2ccc(CO)o2)c2ccccc21 | 1 µM | pH 7.4 | 6 min |
